Tn7 DDE FP = DD(E)-Tn7 binding inhibition, primary FP screen. inhibition, % at 8.3 µM. AID 720508. 370,000 compounds, 0.13% hits. FP displacement of FITC-Tn7 peptide from fibrin DD(E); 0% = median of compound wells per plate. P02675;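 active = inhibition above the mean of compounds falling within the control limits plus 3 SD of them, cut at about 14% in these data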;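 note: 0% = plate median of compound wells and 100% = 10 µM Aha-Tn7 peptide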
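assay system = human clot-derived fibrin DD(E) complex | quantity = Fibrin-DD(E) at 2 µM final | timing = 10 min preincubation, 3 h with tracer, room temperature | signal = fluorescence polarization | measure = percent inhibition | benchmarks = high control wells with 10 µM unlabelled Aha-Tn7 peptide (full inhibition) | replicates = singlicate testing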
DDE Tn6 FP inh = DD(E)-Tn6 binding inhibition, primary FP screen | P02675 | Fibrin DD(E) TRITC-Tn6 fluorescence polarization displacement | inhibition, % at 8.3 µM | 370,000 compounds, 0.21% hits | AID 720509;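 active = inhibition above a per-campaign cutoff: mean of compounds within control limits plus 3 SD, cut at about 15% in these data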;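 note: 0% = median of all compound wells on the plate and 100% = blocking peptide control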
TCR-CD3 inh = inhibitors of human TCR-CD3 interaction; 360,000 compounds, 0.37% hits; inhibition, % at 9.4 µM; TAMRA-labeled TCR probe fluorescence, biochemical;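 note: recombinant mutant TCR 2C K166C tagged with TAMRA read by polarization; 0% = receptor in buffer alone and 100% = receptor with positive control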
HTRA1 inhibitor = HTRA1 (human) protease inhibition | recombinant HTRA1, FP-rhodamine activity-based probe, fluorescence polarization | inhibition, % at 5.96 µM | 340,000 compounds, 0.5% hits | AID 504803; in the data active = inhibition above about 36%;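 note: 0% = enzyme with DMSO and 100% = wells lacking enzyme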
ABHD4 inh = inhibitors of mouse ABHD4 | inhibition, % at 8.92 µM | purified mABHD4, FP-Rh probe fluorescence polarization | 370,000 compounds, 0.54% hits | Q8VD66;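 active = inhibition exceeding the mean over every tested compound plus 3 SD, cut at about 30% in these data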;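 note: 0% = plate median of compound wells and 100% = S159A mutant with DMSO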
Target sequence (Q8VD66 whole entry, looked up): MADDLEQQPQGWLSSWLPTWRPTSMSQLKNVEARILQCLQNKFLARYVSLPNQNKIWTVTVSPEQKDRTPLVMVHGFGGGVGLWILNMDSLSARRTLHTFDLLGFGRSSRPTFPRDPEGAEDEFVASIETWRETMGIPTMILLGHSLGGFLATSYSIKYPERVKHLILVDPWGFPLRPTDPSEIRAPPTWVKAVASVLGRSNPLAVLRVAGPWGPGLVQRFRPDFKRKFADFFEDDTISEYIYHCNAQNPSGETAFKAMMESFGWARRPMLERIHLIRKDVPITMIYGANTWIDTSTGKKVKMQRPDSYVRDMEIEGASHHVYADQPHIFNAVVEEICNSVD
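Assay system: mABHD4 protein; medium: HEPES pH 7.0, NaCl, Pluronic buffer; dosing: 8.92 µM, single dose; schedule: 45 min + 60 min at 25 °C; signal: FP readout, ex 525 nm / em 598 nm; read-out: normalized percent inhibition of probe labeling; repeats: single replicate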
HTRA1 inh conf = confirmation of human HTRA1 inhibitors; recombinant HTRA1, FP-rhodamine activity-based probe, fluorescence polarization; inhibition, % at 5.96 µM; AID 540248; shares compounds with HTRA1 inhibitor; 1,600 compounds, 66% hits;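 active = mean inhibition over three repeats above a set limit taken from the earlier primary screen, cut at about 37% in these data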;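 note: 0% = HTRA1 with DMSO and 100% = wells lacking HTRA1; inhibitors block probe binding so polarization drops and inhibition rises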
BSA TAMRA ctr = counter-screen for TCR-CD3 interaction inhibitors: BSA probe; 1,200 compounds, 10% hits; shares compounds with TCR-CD3 inh; AID 652035; TAMRA-labeled BSA probe fluorescence counterscreen; inhibition, % at 9.4 µM; in the data active = inhibition above about 23%;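 note: 0% = buffer low control and 100% = reference high control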
TCR-CD3 conf = TCR-CD3 interaction inhibition, confirmation. shares compounds with TCR-CD3 inh. TAMRA-labeled TCR probe fluorescence binding assay. inhibition, % at 9.4 µM. 1,200 compounds, 48% hits. AID 652036
DDE Tn6 FP ctr = counter-screen hit for Tn6 peptide-fibrin DD(E) binding disruption | AID 720621 | shares compounds with DDE Tn6 FP inh | inhibition, % at 8.3 µM | TRITC-Tn6 fluorescence polarization displacement; 0% = median of compound wells, not DMSO | 680 compounds, 2% hits;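 active = inhibition above the mean of test compounds lying between the control limits plus 3 SD of those, cut at about 14% in these data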;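 note: 0% = median of compound wells and 100% = wells with Aha-Tn7 blocking peptide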
Tn6 DDE conf = confirmation of inhibitors of Tn6 binding to human fibrin DD(E) | shares compounds with DDE Tn6 FP inh | FP displacement of TRITC-Tn6 peptide from DD(E); 0% = per-plate median of test wells | inhibition, % at 8.3 µM | 680 compounds, 10% hits | AID 720631;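 active = inhibition above the mean of compounds lying within the control limits plus 3 SD, cut at about 16% in these data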;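 note: 100% = high control wells holding a competing inhibitor peptide at 10 µM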
ABHD4 confirm = confirmation of mouse ABHD4 inhibitors | shares compounds with ABHD4 inh | inhibition, % at 8.92 µM | purified mABHD4, FP-Rh probe fluorescence polarization | 1,800 compounds, 55% hits;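 active = mean inhibition across replicates above the hit cutoff set in the primary screen, cut at about 30% in these data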;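 note: 0% = wild-type ABHD4 with DMSO and 100% = catalytically dead S159A mutant with DMSO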
Active calls of the source: *; · = no result shown; + = active, no number. Only some compounds are listed: those with a hit (about 1.3% of all), similar ones and a draw of the others. Cut-off read from the data, not from the text of the source, unless noted: active = inhibition above about 19%; inactive = the rest.

SMILES	Tn7 DDE FP	DDE Tn6 FP inh	TCR-CD3 inh	HTRA1 inhibitor	ABHD4 inh	HTRA1 inh conf	ABHD4 confirm	others
C[C@@H]1CN([C@H](C)CO)C(=O)c2cc(NC(=O)Nc3ccc(C(F)(F)F)cc3)ccc2O[C@H]1CN(C)S(=O)(=O)c1cccs1	2.2	54.3*	43.1*	-158.1	-134.9	·	·	BSA TAMRA ctr=10.3;TCR-CD3 conf=23.1*;DDE Tn6 FP ctr=-1.6;Tn6 DDE conf=9.2
Cc1cc(N(C)C)ccc1N=Nc1ccc2ncccc2c1	2.8	-6.3	-2.0	37.0*	45.0*	37.2*	53.9*
Oc1cc(Br)ccc1C=Nc1ccc(N2CCCCC2)cc1	-1.0	-3.2	5.1	52.5*	36.3*	14.2	12.8
COc1ccc(OC)c(N)c1	1.0	12.6	22.8*	65.9*	41.3*	25.4	24.4	BSA TAMRA ctr=21.8;TCR-CD3 conf=18.4
COc1ccc(C(=O)CSc2nnnn2Cc2ccccc2)cc1	1.8	-1.9	5.6	-4.1	1.0	·	·
Cc1snc(S(=O)(=O)/C(C#N)=N/Nc2cccc(C(F)(F)F)c2)c1C#N	·	·	·	-16.7	·	·	·
COc1cc(C=NNc2ccc(S(=O)(=O)Nc3ccccc3C(=O)O)cc2[N+](=O)[O-])ccc1O	-1.1	-31.7	6.7	49.0*	64.4*	74.9*	91.2*
O=C1NC(NS(=O)(=O)c2ccc(Cl)cc2)(C(F)(F)F)C(=O)N1Cc1cccnc1 (stereo unspecified)	-3.8	-1.3	-7.7	0.8	-5.8	·	·
NS(=O)(=O)c1ccc(N=Nc2c(O)c(C(=O)O)cc3ccccc23)cc1	8.8	-14.2	-5.1	44.5*	49.1*	8.8	19.7
O=[N+]([O-])c1cc([N+](=O)[O-])c2nonc2c1Nc1ccc(O)cc1	-2.9	17.9*	42.7*	33.0	45.8*	·	10.1	BSA TAMRA ctr=-0.3;TCR-CD3 conf=5.3
COc1ccccc1N=Nc1ccc(O)c2ncccc12	-3.7	-2.5	1.7	80.6*	38.0*	62.5*	36.5*
CCc1ccc(NC(=O)CSc2ccc(-c3ccco3)nn2)cc1	2.2	9.0	5.9	-4.0	-8.7	·	·
O=C(NNC(=S)NC(=O)c1ccco1)c1ccc(NC(=O)c2ccccc2)cc1	0.9	-5.8	13.2	-19.0	3.6	·	·
C[C@H](CO)N1C[C@H](C)[C@@H](CN(C)S(=O)(=O)c2ccc(F)cc2)Oc2ccc(NC(=O)Nc3ccc(C(F)(F)F)cc3)cc2C1=O	0.2	41.5*	22.3*	-141.6	-102.1	·	·	BSA TAMRA ctr=13.6;TCR-CD3 conf=41.8*;DDE Tn6 FP ctr=4.8;Tn6 DDE conf=4.1
COc1ccc(C2=COc3ccccc3C(=O)N2)cc1	2.1	-3.0	5.2	-0.4	0.1	·	·
Cc1cc2cc(CNC(=O)c3ccco3)ccc2n1C	-5.2	26.8*	30.6*	4.7	6.8	·	·	BSA TAMRA ctr=4.2;TCR-CD3 conf=8.3;DDE Tn6 FP ctr=6.5;Tn6 DDE conf=-0.1
Cc1ccc(NC(=O)C2CC2c2ccccc2)c([N+](=O)[O-])c1 (stereo unspecified)	-1.7	1.1	1.7	-12.0	-6.8	·	·
CCC(=O)N1CCc2cc(Br)cc(S(=O)(=O)NCCCN(C)Cc3ccccc3)c21	-2.0	3.9	-3.3	2.4	6.4	·	·
C=CCn1c(SCC(=O)c2ccc(O)c(O)c2)nnc1-c1cccc(OC)c1	3.2	1.1	19.6*	38.1*	25.4	66.8*	·	BSA TAMRA ctr=-7.3;TCR-CD3 conf=17.3
Oc1ccc(Cl)c2cccnc12	4.0	2.3	30.1*	64.4*	8.9	75.5*	·	BSA TAMRA ctr=-2.8;TCR-CD3 conf=1.1
COc1cc2ccccc2cc1C(=O)NNC(=O)c1ccccc1O	2.8	0.1	33.8*	27.2	10.4	·	·	BSA TAMRA ctr=-6.0;TCR-CD3 conf=25.4*
Cc1ccc(/C=C2\SC(=S)N(CCC(=O)NNC(=O)c3ccccc3O)C2=O)cc1	8.0	-2.0	29.0*	38.0*	12.8	58.6*	·	BSA TAMRA ctr=-8.8;TCR-CD3 conf=32.6*
O=C(O)c1ccccc1NS(=O)(=O)c1ccc(NNC(=S)Nc2ccc(OC(F)F)cc2)c([N+](=O)[O-])c1	2.7	-19.3	1.5	66.6*	71.8*	117.9*	139.8*
Cc1cc(C)c2nc(NNC(=O)c3cc(=O)c4ccccc4o3)sc2c1	4.5	2.0	-6.7	69.2*	39.7*	58.7*	61.2*
O=S(=O)(O)c1cc(Cl)cc(N=Nc2ccc(O)cc2O)c1O	10.0	23.0*	64.8*	39.8*	69.7*	38.2*	-14.4	BSA TAMRA ctr=65.4*;TCR-CD3 conf=54.0*;DDE Tn6 FP ctr=1.9;Tn6 DDE conf=29.8*
SMILES	Tn7 DDE FP	DDE Tn6 FP inh	TCR-CD3 inh	HTRA1 inhibitor	ABHD4 inh	HTRA1 inh conf	ABHD4 confirm	others
O=c1c(O)cccc2cc(O)c(O)c(O)c12	-6.3	-2.2	93.1*	58.0*	54.6*	60.0*	52.1*	BSA TAMRA ctr=-4.5;TCR-CD3 conf=80.9*
O=[N+]([O-])c1cc(Cl)cc(/C=N/NC(=S)Nc2ccc(S(=O)(=O)N3CCOCC3)cc2)c1O	2.8	-1.1	42.1*	61.8*	56.8*	58.7*	118.2*	BSA TAMRA ctr=-4.6;TCR-CD3 conf=43.4*
Cc1cc(O)ccc1N=Cc1c(C(F)(F)F)[nH][nH]c1=O	4.1	76.9*	83.6*	103.8*	108.7*	4.6	11.5	BSA TAMRA ctr=29.5*;TCR-CD3 conf=13.8;DDE Tn6 FP ctr=-5.4;Tn6 DDE conf=-0.4
C[C@H]1CN[C@H](CCO)/C1=C\c1ccccc1	-5.8	2.0	1.7	0.1	-4.3	·	·
FC(F)Oc1ccc(NC(=S)Nn2cnnc2)cc1	0.1	-1.2	1.8	6.1	1.5	·	·
Cc1c2cc(O)c(=O)cc-2oc2cc(O)c(O)cc12	15.1*	1.1	183.8*	49.4*	35.0*	125.2*	·	BSA TAMRA ctr=+;TCR-CD3 conf=+
O=C(O)c1ccc2c(c1)C1C=CCC1C(c1cc3c(cc1Br)OCO3)N2 (stereo unspecified)	9.3	6.7	4.7	6.5	-7.1	·	·
O=C(CSc1nnc(C2CC2)n1C1CC1)c1ccc(F)c(F)c1	12.4	7.3	-4.2	-7.7	4.8	·	·
N#Cc1cc(C(=O)c2cc(Br)ccc2O)cn(C2CCCCC2)c1=O	-1.3	-7.8	-8.1	-3.9	-9.7	·	·
Cc1cc(C)c2sc(N(CCCN(C)C)C(=O)c3ccc(S(=O)(=O)N4CCc5ccccc5C4)cc3)nc2c1	·	·	·	-15.5	·	·	·
O=C(COC(=O)c1cc2ccccc2cc1O)NC1CCCCC1	5.2	-0.3	-0.8	-7.5	-3.1	·	·
Oc1ccc(F)c2cccnc12	4.3	1.5	0.9	24.1	1.5	·	·

Bioassay records as filed in PubChem.
